Data set [1] in a line: Cytotoxicity against human HEK293T cells incubated for 48 hrs by MTT assay. It counts as cell-based, HEK-293T. The note with it: HEK293T cells. An outline of the steps:
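HEK293T cells at 10⁵ cells/ml were added to two-fold compound dilutions in 10% DMEM and incubated 48 h at 37 °C, 5% CO2. MTT (5 mg/ml stock in PBS, 1/10 volume) was added for 2 h, and formazan was dissolved in DMSO before reading optical density. Each concentration was run in triplicate. CC50 was the concentration giving 50% cell death, or halving OD versus control.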
(Formazan colour is commonly taken as a measure of viable cells.)

Data set [2] can be described thus: cells. The class given is cell-based, Ebolavirus, HEK293T. The note with it: Orthoebolavirus, Mayinga, HEK-293T.
The nature of the next data set: in vitro. The conditions noted are these: human, HEK293T cells.
A short description of data set [3]: cells. The class given is cell-based, HEK293T. The conditions noted are these: Vesicular stomatitis virus, HEK-293T.
The subject of another data set is Influenza A virus. In words: Antiviral activity against Influenza A virus (H1N1). It counts as functional, organism-based.

Structures are written as SMILES. pIC50: −log10 of the molar value.

For the molecule `CN(C)CC(=O)O[C@@H]1C[C@@H]2CC[C@@]1(C)C2(C)C`, the cytotoxic concentration (CC50) (usually the concentration that lowers cell viability or growth by half) at 48 h in data set [1] came to 389 µM. Besides, the pIC50 (commonly the IC50 on a negative log10 scale, so that one unit is a factor of ten) in “cells [2]” is 3.60; in “cells [3]”, 3.28. The selectivity ratio in “in vitro” worked out at 2.
As for `CN1CCN(CC(=O)N[C@@H]2C[C@H]3CC[C@]2(C)C3(C)C)CC1`, the CC50 at 48 h in data set [1] came to 853 µM. The results for the negative logarithm of the IC50 (pIC50) in the data set “cells [2]” and in “cells [3]” were 4.88 and 3.07, respectively. Further, in the data set “in vitro”, the selectivity ratio was 64.
The corresponding values for `CCN1CCN(CCCC(=O)O[C@@H]2C[C@@H]3CC[C@@]2(C)C3(C)C)CC1` are 131 µM, 7.00, 3.78 and 880.
On to `CC1(C)[C@H]2CC[C@]1(C)[C@H](OC(=O)CCN1CCCCCC1)C2`, for which, in data set [1], the cytotoxic concentration (CC50) at 48 h was found to be 182 µM. For the same molecule, the pIC50 is 5.29 in the data set “cells [2]” and 3.72 in the data set “cells [3]”. For the same molecule, the selectivity ratio in “in vitro” amounted to 36.
The corresponding values for `CC1(C)[C@H]2CC[C@]1(C)[C@H](OC(=O)CN1CCCCC1)C2` are 141 µM, 4.80, 3.91 and 9.
On the same counts, the results for `CC1(C)[C@H]2CC[C@]1(C)[C@H](OC(=O)CN1CCN(CCO)CC1)C2` are 296 µM, 4.86, 3.40 and 21.
As for `CC1(C)[C@@H]2CC[C@@]1(C)/C(=N/CCO)C2`, in the data set with Influenza A virus, the pIC50 is 5.29.
In data set [1], `CCN1CCN(CC(=O)N[C@@H]2C[C@H]3CC[C@]2(C)C3(C)C)CC1` displayed a CC50 at 48 h of 660 µM. In addition, the pIC50 in “cells [2]” is 5.07; in “cells [3]”, 3.18. Besides, the selectivity ratio in “in vitro” stood at 78.
The corresponding values for `CC1(C)[C@@H]2CC[C@@]1(C)[C@H](NC(=O)CN1CCOCC1)C2` are 838 µM, 5.24, 3.08 and 147.
The corresponding values for `CC1CCN(CCCCC(=O)O[C@@H]2C[C@@H]3CC[C@@]2(C)C3(C)C)CC1` are 73 µM, 6.70, 4.08 and 408.
On the same counts, the results for `CCN(CC)CCC(=O)O[C@@H]1C[C@@H]2CC[C@@]1(C)C2(C)C` are 327 µM, 4.91, 3.39 and 26.
For the molecule `CC1(C)[C@H]2CC[C@]1(C)[C@H](OC(=O)CCCN1CCN(Cc3ccccc3)CC1)C2`, the CC50 at 48 h in data set [1] was 30.1 µM. For the same molecule, the pIC50 is 6.52 in “cells [2]” and 4.59 in the data set “cells [3]”. Further, the selectivity ratio in “in vitro” turned out to be 100.
As to `CC1(C)[C@H]2CC[C@]1(C)[C@H](OC(=O)CCCN1CCCCC1)C2`, the midpoint of cytotoxicity in data set [1], the CC50 at 48 h, lay at 74.8 µM. Further, the values for the negative logarithm of the IC50 (pIC50) in the data set “cells [2]” and in “cells [3]” were 6.52 and 4.30, respectively. The selectivity ratio in the data set “in vitro” was 230.
On the same counts, the results for `CCN1CCN(CCC(=O)N[C@@H]2C[C@H]3CC[C@]2(C)C3(C)C)CC1` are 565 µM, 6.22, 3.25 and 908.
The molecule `CC1(C)[C@@H]2CC[C@@]1(C)[C@H](NC(=O)CCCN1CCOCC1)C2` gave a CC50 at 48 h in data set [1] of 172 µM. In addition, the pIC50 is 5.03 in the data set “cells [2]” and 3.76 in “cells [3]”. Further, in the data set “in vitro”, the selectivity ratio was 18.
`CCOC(=O)N1CCN(CC(=O)O[C@@H]2C[C@@H]3CC[C@@]2(C)C3(C)C)CC1` displayed a 50% cytotoxic concentration (CC50) at 48 h in data set [1] of 227 µM. Also, the negative logarithm of the IC50 (pIC50) was 4.70 in “cells [2]” and 3.95 in the data set “cells [3]”. In addition, the selectivity ratio in “in vitro” was determined as 11.
As to `CC1CCN(CCCC(=O)N[C@@H]2C[C@H]3CC[C@]2(C)C3(C)C)CC1`, in data set [1], the midpoint of cytotoxicity, the CC50 at 48 h, lay at 142 µM. Moreover, the pIC50 in the data set “cells [2]” was 5.47; in the data set “cells [3]” it was 3.85. Moreover, the selectivity ratio in the data set “in vitro” came to 41.

The values are drawn from ChEMBL document CHEMBL4706564 (Eur J Med Chem, 2020).
